Screening results (PubChem)
Only some compounds are listed: those with a hit (about 11% of all), similar ones and a draw of the others.
Diaph inh CS: diaphorase inhibitors and chemical oxidizers, primary screen, counter-screen for diaphorase-coupled primary assays, biochemical, uHTS, resorufin fluorescence; diaphorase resazurin-to-resorufin fluorescence, NADH, 16 min; bacterial (C. kluyveri) enzyme, not human; inhibition, % at 20 µM; 0.69% of 190,000 active;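 active = primary screen inhibition at 20 µM above a set limit, cut at about 50% in these data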;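 also: plate controls were DMSO with full reaction for no effect and wells lacking NADH for full effect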
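Test system: diaphorase enzyme from Clostridium kluyveri; amount: diaphorase at 0.14 U/mL in enzyme working solution; detection: fluorescence of resorufin formed from resazurin, Ex 544/Em 590 nm; times: reaction incubation of 16 min at room temperature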
G6PDH counter: L. mesenteroides G6PDH inhibitors, counter-screen for G6PDH-coupled screening assays, biochemical, Leuconostoc mesenteroides enzyme | glucose-6-phosphate dehydrogenase [Leuconostoc mesenteroides] | AID 1020, 2008 | Purified L. mesenteroides G6PDH, diaphorase/resazurin coupled fluorescence, 45 min | 0.12% of 200,000 active | inhibition, % at 5 µM
L major viab: Leishmania major promastigote growth inhibition, primary screen; inhibition, % at 10 µM; 9% of 200,000 active; Leishmania major promastigotes, resazurin fluorescence viability; AID 1063, 2008;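 also: promastigotes grown with compound for 44 hours at 28 °C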
WT yeast gro inh: growth inhibition of WT strain, primary screen, mitochondrial fusion inhibitor project, WT and mutant strains, chemical genetic. mitochondrial fusion phenotypic screen. inhibition, % at 10 µM. 2.1% of 190,000 active; in the data active = inhibition above about 58%; tested in S. cerevisiae
Diaphorase act: compounds boosting diaphorase resazurin reduction – biochemical, uHTS, resorufin fluorescence, counter-screen for diaphorase-coupled primary assays, primary screen | Diaphorase/resazurin coupled assay, 16 min; stronger effect = higher value; 1 = vehicle wells, 0 = NADH-free wells | activation factor at 20 µM | 0.005% of 190,000 active | AID 1229, 2008;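 active = diaphorase activity raised at least twofold by the compound at 20 µM; inactive = activation factor below 2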
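Assay system: bacterial diaphorase enzyme (C. kluyveri) / Input: enzyme 0.07 U/mL final / Medium: 50 mM HEPES pH 7.4 with 4.542 mM MgCl2, 0.005% Tween 20 / Doses: single compound dose of 20 µM, 1% DMSO final / Incubation: 16 min enzyme reaction, ambient temperature / Signal: fluorescence, excitation 544 nm and emission 590 nm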
* marks the source's active call; other numbers are inactive results; . = not tested or not shown. Rule as the data show it, unless noted: active = inhibition above about 50%; inactive = the rest.

SMILES	Diaph inh CS	G6PDH counter	L major viab	WT yeast gro inh	Diaphorase act
COc1ccccc1C1=NNC(=Nc2cccc(S(=O)(=O)N(C)C)c2)SC1	-3	1	-6	16	1
CSc1nc(N2CCN(c3ccccc3Cl)CC2)c2ccccc2n1	22	9	23	63*	0.8
O=S(=O)(c1ccc(Cl)c(NC(=S)N/N=C/c2ccc(O)cc2)c1)N1CCOCC1	37	9	88*	8	0.6
COc1ccc(OC)c(/C=N/c2c(-c3ccc(O)c(OC)c3)nc3ccccn23)c1	42	8	9	26	0.6
NNC(=O)CNc1ccccc1Cl	54*	3	-6	-8	0.5
CC1(C)CC(=O)C2=C(C1)N(Cc1cccnc1)C(=O)C2(NC(=O)c1ccc(F)cc1)C(F)(F)F (stereo not drawn)	5	6	-5	3	0.9
CN(C)CCNC(=O)c1cccc(NS(=O)(=O)c2ccc(Cl)c(Cl)c2)c1	7	5	-5	3	0.9
N#Cc1ccc(Cl)cc1NC(=O)COC(=O)c1ccc(S(=O)(=O)N2CCCC2)cc1	15	-3	-6	-4	0.8
CCc1cccc(C)c1NC(=O)c1ccc(CN2CCc3ccccc3C2)cc1	16	-2	66*	2	0.8
Cc1cccc(C(=O)NC(=S)NNC(=O)c2ccccc2Cl)c1	20	-1	-12	33	0.8
Cc1ccc2nc(C)cc(Nc3ccc4c(c3)OCCO4)c2c1	-8	7	100*	25	1.1
COc1ccc(CC(=O)NCc2n[nH]c(=S)n2-c2ccc(Br)cc2)cc1	35	5	-7	-7	0.6
COCCCn1c(SCC(=O)NCc2ccco2)nc2sc3c(c2c1=O)CCC3	26	3	51*	-7	0.7
Cc1ccc(C)c(/C(O)=C2\C(=O)C(=O)N(Cc3cccnc3)C2c2cccnc2)c1 (stereo not drawn)	-7	11	-5	25	1.1
CC12COC3(C(=O)Nc4ccc(F)cc4)CC1CCC32C (stereo not drawn)	16	10	-8	-12	0.8
Cc1ccc(N/C(N)=N/c2nc(CSc3ccc(C)cc3)cc(=O)[nH]2)cc1	9	5	0	9	0.9
COc1ccc(NC(=S)N(CCCN2CCCC(C)C2)Cc2cccs2)cc1 (stereo not drawn)	8	4	95*	-8	0.9
COc1ccc(NC(=S)NC2CCCCC2)cn1	19	8	35	7	0.8
N#Cc1nc(-c2cccs2)oc1NCCN1CCOCC1	9	5	-1	5	0.9
C=CCn1c(-c2ccc(OC)cc2)nc2ccccc21	-3	-1	96*	0	1
CCOC(=O)c1ccc2ncc(C(=O)OCC)c(Nc3ccc(N4CCOCC4)cc3)c2c1	26	-1	74*	34	0.7
O=C(Nc1cccc(Cl)c1)ON=C1c2ccccc2-c2ccccc21	10	0	-3	24	0.9
COCCN(CC(=O)NC1CCCCC1)C(=O)/C=C/C(=O)c1ccc(OC)cc1O	.	7	1	-5	.
CC1CCC/C(=N/Nc2nc3ccccc3s2)C1 (stereo not drawn)	10	6	52*	21	0.9
COc1ccc(OC)c(-c2nc(C(N)=O)c3[nH]c(=O)n(-c4ccc(F)cc4)c3n2)c1	9	4	-5	-6	0.9
SMILES	Diaph inh CS	G6PDH counter	L major viab	WT yeast gro inh	Diaphorase act
O=C(COc1ccccc1[N+](=O)[O-])N/N=C/c1ccc(OC(=O)c2ccco2)cc1	14	-18	-1	-8	0.9
COc1cccc(C(=O)N(c2ccc(C)cc2)C2C=CS(=O)(=O)C2)c1 (stereo not drawn)	4	15	-7	10	1
CC(C)OC(=O)c1cc2c(ccn2C)n1CC(=O)N(Cc1ccccc1)c1ccc(F)cc1	21	-6	99*	47	0.8
Cc1ccc(C(=O)NC(=S)NCCCN2CCOCC2)cc1	20	17	65*	-1	0.8
Clc1ncc(CN2CCN(Cc3ccccc3)CC2)s1	13	4	27	19	0.9
CCc1ccc2nc(N=C(N)N)nc(C)c2c1	0	7	96*	9	1
Cc1ccc(C2C3=C(CC(C)(C)CC3=O)Nc3onc(C)c32)cc1 (stereo not drawn)	6	14	53*	1	0.9
OC(COc1ccccc1Cl)CN1CCN(CC(O)COc2ccccc2Cl)CC1 (stereo not drawn)	-7	-3	88*	19	1.1
CCOC(=O)SC1=N/C(=C\c2ccc(N(C)C)cc2)C(=O)S1	50*	-24	-18	20	0.5
CCC(C)(C(=O)NC1CCCC1)N(Cc1cccs1)C(=O)c1ccccn1 (stereo not drawn)	26	7	-4	-12	0.7
CNc1nc(SC)nc2ccccc12	-5	9	30	18	1
CCN(CC)S(=O)(=O)c1ccc(N/N=C/c2ccc(O)cc2O)nc1	43	-2	98*	-9	0.6
COc1cc(Cl)c(S(=O)(=O)NCCCN2CCOCC2)cc1Cl	5	-2	93*	-16	0.9
CCN(CCCNC(=O)CCc1nc(-c2ccc(OC)cc2)no1)c1cccc(C)c1	24	5	32	18	0.8
CCOc1ccccc1NC(=O)/C=C/c1ccccc1[N+](=O)[O-]	7	5	78*	11	0.9
O=P(Cc1ccccc1O)(c1ccccc1)c1ccccc1	7	-6	0	-10	0.9
O=C(Nc1nnc(C2CC2)o1)c1ccc(S(=O)(=O)N2CCCc3ccccc32)cc1	22	21	99*	63*	0.8
COc1ccc(C(=O)c2c(C(F)(F)F)oc3c2C(=O)c2ccccc2C3=O)cc1	7	54*	100*	92*	0.9
COc1ccc(CNC(=O)C2CCC(CNc3nc(=S)[nH]c4ccccc34)CC2)cc1 (stereo not drawn)	-2	-3	7	0	1
O=C(Cn1c(=O)c2c(ncn2Cc2ccccc2)n(Cc2ccccc2)c1=O)NC1CC1	-8	5	-4	-12	1.1
Cc1ccc2[nH]c(=O)c(C(c3nnnn3CC3CCCO3)N3CCCc4ccccc43)cc2c1 (stereo not drawn)	80*	14	4	-7	0.2
CC(=O)Nc1ccc(/C=C/c2ccc3c([N+](=O)[O-])cccc3n2)cc1	5	1	1	-4	0.9
O=C(COc1ccccc1)Nc1nc(-c2cccs2)cs1	28	-3	-7	40	0.7
C[C@@H]1O[C@@H](OC[C@H]2O[C@@H](Oc3c(-c4ccc(O)c(O)c4)oc4cc(O)cc(O)c4c3=O)[C@H](O)[C@@H](O)[C@@H]2O)[C@H](O)[C@H](O)[C@H]1O	71*	37	.	-4	0.3
